Laboratory results from PMC9730744 (ACS Omega, 2022).
Marks after values point to notes of the source that are not given here.

How the values were obtained:
rat synovial cells [1] = assay: LDH activity assay of synovial cells in vitro; type: cell-based; details: for LDH activity ± SD: 1 μM, supernatant of rat synovial cells, 48 h; for LDH content in the supernatant / damage to synovial cells (in words): compared with the normal group
How it was run: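 Log-phase rat synovial cells (2 × 10⁴/well) were cultured 48 h at 37 °C, 5% CO₂. They then received test compound at graded concentrations, methotrexate, or DMSO vehicle for 48 h. Plates were centrifuged 10 min, and supernatant LDH was assayed with a kit. Activity (U/L) = [(OD sample − OD control)/([…] − OD blank)] × 0.2 mM × 1000. Three independent experiments, each in triplicate.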

[2] = Acute toxicity test in mice; details: both, mouse, in vivo, po
How it was run: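 Single oral gavage of 0.4 mL test substance to SPF mice (18–22 g) after 1-week acclimatization at 22 ± 2 °C on a 12 h light/dark cycle. Mice were randomized into 10 groups, half male and half female, fasted 8 h before dosing and 2 h after. Mortality, death time and signs of poisoning were recorded over 14 days, and LD50 was taken as the acute toxicity measure.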

rat synovial cells [3] = assay: Morphology of rat synovial cells in vitro; type: cell-based; details: 1 μM, 48 h, Figure 3
How it was run: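 Synovial cells at 70–80% confluence were detached with 0.25% trypsin and seeded at 5000 cells/well in 24-well plates. Groups received test compound (1 μM), methotrexate (1 μM) or DMSO, with an untreated normal group. After 48 h culture, morphology was examined by cell imaging analysis.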

[4] = system: TLR4, MyD88, NF-κB, and IκB in rat synovial cells; assay: TLR4/NF-κB signaling pathway protein expression in rat synovial cells; type: cell-based; details: 1 μM, LPS 1 μg·mL^–1, compared with the LPS group, p < 0.01
How it was run: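 Synovial cells (5000/well) were cultured 24 h, stimulated with LPS (1 μg·mL⁻¹) for 24 h, then treated with test compound at 1 μM for 24 h. Cells were fixed in 4% fixative for 45 min, permeabilized with 0.25% Triton for 15 min and blocked with 5% BSA for 10 min. Rabbit anti-rat primaries (1:100 or 1:200) were applied overnight at 4 °C, then FITC goat anti-rabbit (1:400, 30 min, 37 °C) and DAPI (1:800). Read-out was mean fluorescence intensity.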

[5] = system: CFA-induced arthritis in rats; assay: Complete Freund's adjuvant induced arthritis in rats; type: in vivo, rat; details: for IL-6 content in serum after treatment / TNF-α content in serum after treatment: high dose (100 mg·kg^–1·d^–1) and low dose (50 mg·kg^–1·d^–1); for IL-6 content in serum after treatment: Figure 4c; for TNF-α content in serum after treatment: Figure 4d; for change of paw volume before and after treatment: oral
How it was run: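 SPF adult rats (200 ± 20 g) were acclimatized 2 weeks at 22 ± 3 °C and 40–70% humidity. Arthritis was induced with 0.1 mL CFA injected 2 cm from the tail root; the normal group received saline. From day 14 after induction, rats were dosed orally at 50 or 100 mg·kg⁻¹·d⁻¹ daily for 14 days. Paw volume was measured by toe volume meter before induction and on dosing days 1 and 14.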

[6] = system: TNF-α, IL-1β, and IL-6 in rat synovial cells; assay: Inflammatory cytokines in the rat synovial cell supernatant; type: cell-based; details: 1 μM, LPS 1 μg·mL^–1, compared with the LPS group, p < 0.01
How it was run: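 After 24 h they were stimulated with LPS (1 μg·mL⁻¹) for 24 h, then treated with test compound or methotrexate at 1 μM for 24 h. Supernatant was centrifuged at 3000 rpm for 15 min, and TNF-α, IL-1β and IL-6 were measured by ELISA. Three independent experiments, each in triplicate.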

rat synovial cells [7] = details: read-out: IC50, growth of synovial cells; cited from earlier work
[8] = 50 mg·kg^–1·d^–1 for 14 days, Figure 4a

Row | SMILES | LDH activity ± SD (rat synovial cells [1]) | LDH content in the supernatant / damage to synovial cells (in words) (rat synovial cells [1]) | LD50 at 14 days [2] [mg/kg] | morphology of rat synovial cells (rat synovial cells [3]) | expression of MyD88 [4] | expression of NF-κB [4] | expression of TLR4 [4] | expression of the IκB protein [4] | IL-6 content in serum after treatment [5] | TNF-α content in serum after treatment [5] | change of paw volume before and after treatment [5, 8] | change of paw volume before and after treatment ([5]; 100 mg·kg^–1·d^–1 for 14 days, Figure 4b) | content of IL-1β in the supernatant [6] | content of IL-6 in the supernatant [6] | content of TNF-α in the supernatant [6] | IC50 (rat synovial cells [7]) [µM]
1 | O=C1C=C2CC[C@@H](C(=O)O)CC2C(=O)C1 (stereo partly drawn) [Compound 21] | 297.79 ± 49.6 U/L | little damage to synovial cells | – | – | – | – | – | – | – | – | – | – | – | – | – | –
2 | CCOC(=O)[C@@H]1CCC2=CC(=O)CC(=O)C2C1 (stereo partly drawn) [Compound 23] | 342.78 ± 22.74 ^c U/L | little damage to synovial cells | 2307 ± 7.37 | significant concentration dependence on synovial cell injury | – | – | – | – | – | – | – | – | – | – | – | –
3 | O=C1C=C2CC[C@@H](C3CCC(=O)CC3)CC2C(=O)C1 (stereo partly drawn) [Compound 28, (7R)-7-(4-oxocyclohexyl)-6,7,8,8a-tetrahydronaphthalene-1, 3 (2H, 5H)-dione] | 375.29 ± 17.87 ^c U/L | little damage to synovial cells | – | significant concentration dependence on synovial cell injury | – | – | – | – | – | – | – | – | – | – | – | –
4 | O=C1C=C2CC[C@@H](O)CC2C(=O)C1 (stereo partly drawn) [Compound 32, (7R)-7-hydroxy-6,7,8,8a-tetrahydronaphthalene-1, 3 (2H, 5H)-dione] | 307.02 ± 30.86 ^c U/L | little damage to synovial cells | 2658 ± 9.06 | significant concentration dependence on synovial cell injury | significantly downregulated | significantly downregulated | significantly downregulated | significantly upregulated | basically at a low level | decreased | little change | hardly changed | significantly decreased | significantly decreased | significantly decreased | –
5 | CC(=O)N[C@@H]1CCC2=CC(=O)CC(=O)C2C1 (stereo partly drawn) [Compound 33] | 264.24 ± 27.71 U/L | little damage to synovial cells | – | – | – | – | – | – | – | – | – | – | – | – | – | –
6 | O=C1C=C2CCC(F)(F)CC2C(=O)C1 (stereo not drawn) [Compound 36, 7,7-difluoro-6,7,8,8a-tetrahydronaphthalene-1,3 (2H, 5H)-dione] | 292.07 ± 31.56 U/L | little damage to synovial cells | 2709 ± 8.63 | significant concentration dependence on synovial cell injury | – | – | – | – | – | – | – | – | – | – | – | –
7 | CC(C)[C@H]1CC[C@]2(C)C(=O)CCC(=O)C=C12 [Dysodensiol K] | – | – | – | – | – | – | – | – | – | – | – | – | – | – | – | 11.8 ± 0.23
8 | CN(Cc1cnc2nc(N)nc(N)c2n1)c1ccc(C(=O)N[C@@H](CCC(=O)O)C(=O)O)cc1 [methotrexate, reference compound] | 438.75 ± 11.50 ^c U/L | significantly increased | 1368 ± 5.34 | significantly damaged | significantly downregulated | significantly downregulated | significantly downregulated | significantly upregulated | basically at a low level | decreased | significant volume change | – | significantly decreased | significantly decreased | significantly decreased | –
